Measurements as given in BindingDB's records for doi:10.1021/acs.jmedchem.6b00914 (Amri, 2016).

Target: T1, Sodium- and chloride-dependent glycine transporter 2 (Homo sapiens, UniProt Q9Y345)
T1 sequence (Q9Y345 whole entry): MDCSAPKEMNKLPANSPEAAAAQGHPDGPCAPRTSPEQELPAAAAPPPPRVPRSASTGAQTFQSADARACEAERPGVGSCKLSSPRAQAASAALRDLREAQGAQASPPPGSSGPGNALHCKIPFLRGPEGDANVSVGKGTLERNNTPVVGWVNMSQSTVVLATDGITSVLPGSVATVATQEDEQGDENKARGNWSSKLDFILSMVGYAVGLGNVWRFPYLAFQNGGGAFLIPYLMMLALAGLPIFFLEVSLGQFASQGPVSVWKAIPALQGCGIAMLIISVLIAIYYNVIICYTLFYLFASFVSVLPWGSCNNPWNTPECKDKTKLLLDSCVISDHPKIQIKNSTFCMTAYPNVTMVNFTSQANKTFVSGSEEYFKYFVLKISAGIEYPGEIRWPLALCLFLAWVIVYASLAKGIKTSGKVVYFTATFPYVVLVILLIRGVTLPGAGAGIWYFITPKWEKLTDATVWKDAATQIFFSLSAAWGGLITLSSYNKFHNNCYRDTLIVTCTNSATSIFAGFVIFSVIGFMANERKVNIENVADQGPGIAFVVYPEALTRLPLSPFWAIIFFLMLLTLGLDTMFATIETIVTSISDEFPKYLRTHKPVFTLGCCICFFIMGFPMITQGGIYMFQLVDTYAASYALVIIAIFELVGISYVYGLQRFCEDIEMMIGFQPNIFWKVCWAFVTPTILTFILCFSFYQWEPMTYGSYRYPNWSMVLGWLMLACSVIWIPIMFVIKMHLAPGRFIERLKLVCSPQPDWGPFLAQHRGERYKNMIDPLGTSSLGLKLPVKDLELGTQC
Experiment: Inhibition of human glycine transporter-2 expressed in HEK293 cells assessed as reduction in [14C]glycine uptake preincubated for 10 mins followed by [14C]glycine addition measured after 3 hrs by scintillation proximity assay
How it was run: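 HEK293 cells stably transfected with GlyT-2 (Geneticin-selected polyclonal population) were plated on poly-L-lysine-coated plates in DMEM/10% FBS and incubated overnight. The [¹⁴C]glycine uptake SPA was then run as for JAR cells: uptake buffer, 10 min room-temperature preincubation, 3 h incubation at 37 °C.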

CC(NC(=O)c1ccc(C(F)(F)F)cc1Cl)C1(N2CCN(S(=O)(=O)c3cn(C)nn3)CC2)CCC(F)(F)CC1 (stereo unspecified)
IC50: > 75 µM
